Published values of several laboratories.
Compare with care: the assays were run in different laboratories.
Cell line: A549
Read-out: cell growth or viability

The IC50 of `COc1ccccc1C#CCNCC(O)COc1cccc2[nH]c3ccccc3c12` (stereo not shown) is reported as over 100 µM (CCK-8; 72 h).
With `Cc1cccc(-n2ncc(Br)c(Br)c2=O)c1` the IC50 was 1.62 µM (resazurin; 96 h).
For `C=CC(=O)Nc1cc(Nc2nc(Nc3cnn(C)c3)c3sccc3n2)c(OC)cc1N(C)CCN(C)C`, the IC50 was over 50 µM (MTT).
`Cc1c(OCC(F)(F)F)ccnc1COc1ccc(NC(=O)Nc2cccc(C(F)(F)F)c2)cc1` has an IC50 of 2.65 µM (MTT; 72 h).
With `COc1ccccc1/C=C/CNCC(O)COc1cccc2ccccc12` (stereo not shown) the IC50 was 16.9 µM (CCK-8; 72 h).
`COc1cc([C@@H]2c3cc4c(cc3[C@@H](O[C@@H]3O[C@@H]5CO[C@@H](C)O[C@H]5[C@H](O)[C@H]3O)[C@H]3COC(=O)[C@H]23)OCO4)cc(OC)c1O` gave an IC50 of 4.1 µM (fluorescence; 48 h).
`COc1cccc2c1C(=O)c1c(O)c3c(c(O)c1C2=O)C[C@@](O)(C(=O)CO)C[C@@H]3O[C@H]1C[C@H](N)[C@H](O)[C@H](C)O1` gave an IC50 of 0.62 µM (SRB).
With `O=C1Nc2ccccc2/C1=N/NC(=O)c1cc2ccccc2[nH]1` the IC50 was 13 µM.
With `CC1=C(O)C(=O)C=C2C1=CC=C1[C@@]2(C)CC[C@@]2(C)[C@@H]3C[C@](C)(C(=O)OCCCCCCCO)CC[C@]3(C)CC[C@]12C` the IC50 was over 100 µM (MTT; 48 h).
`COc1cc2ncnc(Nc3ccc(F)c(Cl)c3)c2cc1NC(=O)N/N=C/c1cccn1CCN1CCOCC1` gave an IC50 of 0.58 µM (MTT; 72 h).
With `CC(C)(C)NC(=O)NNC(=O)c1ccc(Nc2nccc(-c3ccc(Cl)cc3)n2)cc1` the IC50 was 19.5 µM (MTT).
For `COc1cc2ncnc(Nc3ccc(F)c(Cl)c3)c2cc1NC(=O)N/N=C/c1cccn1CCCN1CCOCC1`, the IC50 was 1.86 µM (MTT; 72 h).
With `C/C=C/C(=O)Nc1cc(Nc2nc(Nc3cnn(C)c3)c3sccc3n2)c(OC)cc1N(C)CCN(C)C` the IC50 was 25.9 µM (MTT).
With `CCNC(=S)NC(=O)c1ccc2ccccc2c1` the IC50 was 5.01 µM (48 h).
For `COc1ccc(-c2nn(-c3ccc(S(C)(=O)=O)cc3)cc2/C=N/N=c2\[nH]c(-c3ccc(Br)cc3)cs2)cc1`, the IC50 was 14.3 µM (MTT; 48 h).
With `COc1cc2ncnc(Nc3ccc(F)c(Cl)c3)c2cc1NC(=O)N/N=C/CN1CCOCC1` the IC50 was 6.69 µM (MTT; 72 h).
`C=CC(=O)Nc1cc(Nc2nc(N3CCc4sccc4C3)c3cccnc3n2)c(OC)cc1N1CCN(C(C)=O)CC1` has an IC50 of over 50 µM (MTT).
`O=c1[nH]cc(F)c(=O)[nH]1` has an IC50 of 37.2 µM (MTT; 48 h).
`Oc1ncnc2cc(Nc3nc(-c4ccccc4)cs3)ccc12` has an IC50 of 24.7 µM (MTT).
With `COc1ccc(C(=O)O[C@@H]2CN3Cc4c(cc5c(c4OC)OCO5)[C@@]24C=C[C@H](OC)C[C@@H]34)cc1OC` the IC50 was 2.6 µM (WST-1).
The IC50 of `COCCCOc1ccnc(COc2ccc(NC(=O)Nc3cccc(C(F)(F)F)c3)cc2)c1C` is reported as 4.38 µM (MTT; 72 h).
`COc1cc(-c2nc(C(=O)Nc3nnc(-c4cc5ccccc5n4C)s3)cc3c2[nH]c2ccccc23)cc(OC)c1OC` gave an IC50 of 7.85 µM (MTT; 72 h).
